Active and inactive are the calls of the source. No cut-off for these calls is given here.
Key:
[1] = biological target: T1, Tyrosinase (Agaricus bisporus) (UniProt O42713); assay: Inhibition of mushroom tyrosinase assessed as oxidation of L-DOPA at 0.8 mM
T1 sequence (whole entry): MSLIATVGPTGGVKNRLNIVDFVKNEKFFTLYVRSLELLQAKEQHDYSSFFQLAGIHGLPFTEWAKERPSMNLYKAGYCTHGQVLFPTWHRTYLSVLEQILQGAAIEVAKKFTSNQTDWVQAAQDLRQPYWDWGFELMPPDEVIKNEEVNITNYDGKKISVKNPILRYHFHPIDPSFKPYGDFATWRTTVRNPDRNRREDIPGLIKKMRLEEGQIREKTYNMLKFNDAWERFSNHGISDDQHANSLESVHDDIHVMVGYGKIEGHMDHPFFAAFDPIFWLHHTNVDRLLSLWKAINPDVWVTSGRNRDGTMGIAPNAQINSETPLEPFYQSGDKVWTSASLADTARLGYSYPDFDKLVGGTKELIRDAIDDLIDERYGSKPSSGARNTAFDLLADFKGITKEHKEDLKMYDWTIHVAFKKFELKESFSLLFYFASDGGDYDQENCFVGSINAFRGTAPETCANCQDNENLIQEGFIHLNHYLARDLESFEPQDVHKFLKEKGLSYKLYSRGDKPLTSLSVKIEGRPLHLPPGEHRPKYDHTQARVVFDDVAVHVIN

[2] = biological target: T1, Tyrosinase (Agaricus bisporus); assay: Inhibition of mushroom tyrosinase assessed as oxidation of L-DOPA
[3] = biological target: T1, Tyrosinase (Agaricus bisporus); assay: Inhibition of mushroom tyrosinase assessed as oxidation of L-DOPA by Lineweaver-Burke plot analysis
In short: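 Mushroom tyrosinase (138 units) added to L-DOPA (1 ml of 2.5 mM stock) plus sample (DMSO solution diluted 30-fold) in 0.1 M phosphate buffer pH 6.8, after 10 min at 25°. Initial linear rate of dopachrome formation read at 475 nm; double-reciprocal plot of 1/V (1/ΔA475 per min).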

[4] = biological target: T1, Tyrosinase (Agaricus bisporus); assay: Inhibition of mushroom tyrosinase assessed as oxidation of L-DOPA preincubated for 5 mins before L-DOPA addition
In short: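 Enzyme (138 units) and sample pre-incubated in 0.1 M phosphate buffer pH 6.8 for 5 min at 25°. Then 0.4 ml of 6.3 mM L-DOPA stock added and the reaction followed at 475 nm for 4 min. Controls: no inhibitor with or without pre-incubation, and inhibitor without pre-incubation.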

CCCCCC/C=C\CCCCCCCc1cc(O)c(C)c(O)c1
inhibition [1]: 24%

C=CC/C=C\C/C=C\CCCCCCCc1cc(O)cc(O)c1
inhibition [1]: 88%
Activity [2]: Dose-dependent effect
ID50 [2]: 0.04 mM
Activity [3]: Active
Activity [4]: Active

CCC/C=C\C/C=C\CCCCCCCc1cccc(O)c1C(=O)O
inhibition [1]: 15%
Activity [2]: Dose-dependent effect
ID50 [2]: 6 mM

C=CC/C=C\C/C=C\CCCCCCCc1cc(O)c(C)c(O)c1
inhibition [1]: 16%

CCCCCCCCCCCCCCCc1cc(O)cc(O)c1
inhibition [1]: 21%
Activity [2]: Dose-dependent effect

CCCCCC/C=C\CCCCCCCc1cccc(O)c1C(=O)O
inhibition [1]: 15%
Activity [2]: Dose-dependent effect
ID50 [2]: 7.5 mM

Oc1cccc(O)c1
inhibition [1]: 34%
ID50 [2]: 1.2 mM

OC[C@H]1O[C@@H](Oc2ccc(O)cc2)[C@H](O)[C@@H](O)[C@@H]1O
ID50 [2]: 6.2 mM

CCCCCCCCCCCCCCCc1cccc(O)c1
Activity [1]: inactive

O=C(O)c1ccccc1O
inhibition [1]: 23%
ID50 [2]: 3.9 mM

CCC/C=C\C/C=C\CCCCCCCc1cc(O)c(C)c(O)c1
inhibition [1]: 20%

C=CC/C=C\C/C=C\CCCCCCCc1cccc(O)c1C(=O)O (stereo in doubt; 8)
inhibition [1]: 15%
Activity [2]: Dose-dependent effect
ID50 [2]: 4.2 mM

C=CC/C=C\C/C=C\CCCCCCCc1cccc(O)c1C(=O)O (stereo in doubt; 5)
inhibition [1]: 45%
Activity [2]: Dose-dependent effect
ID50 [2]: 1.1 mM
Activity [3]: Active
Activity [4]: Active
